The list is not random: actives were taken first. Their share in the collection is about 2.6%.
PRMT1 FP inh = PRMT1 methyltransferase inhibitors, primary screen, biochemical, fluorescence polarization; recombinant PRMT1, activity-based probe fluorescence polarization; inhibition, % at 2.79 µM; 370,000 compounds, 1.3% hits;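 active means inhibition above about 21% made by adding two undisclosed values, limit read from the data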
ABHD4 inh = ABHD4 inhibitors, primary screen, biochemical, fluorescence polarization, mouse; inhibition, % at 8.92 µM; 370,000 compounds, 0.54% hits; (Lyso)-N-acylphosphatidylethanolamine lipase (Mus musculus), Q8VD66; purified mABHD4, FP-Rh probe fluorescence polarization;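 active means inhibition exceeding the mean over every tested compound plus 3 SD, cut at about 30% in these data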
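Test system: mABHD4 protein; Read-out basis: % inhibition; Incubation: 45 min + 60 min at 25 °C; Repeats: single replicate; Technique: fluorescence polarization with parallel and perpendicular emission, 525/598 nm; Compound: 8.92 µM, single dose; Benchmarks: full inhibition S159A mutant plus DMSO, zero as sample-well median.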
SIAE primary = human SIAE inhibitors, primary screen, biochemical, fluorescence polarization, FP-Rh probe, 1536-well HTS. Sialate O-acetylesterase (Homo sapiens), Q9HAT2. SIAE FP-Rh probe binding. inhibition, % at 9.66 µM. 370,000 compounds, 0.69% hits;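 active means inhibition above a cutoff: mean of compounds within the control limits plus 3 SD of those, cut at about 17% in these data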
Target sequence (Q9HAT2 whole entry, looked up): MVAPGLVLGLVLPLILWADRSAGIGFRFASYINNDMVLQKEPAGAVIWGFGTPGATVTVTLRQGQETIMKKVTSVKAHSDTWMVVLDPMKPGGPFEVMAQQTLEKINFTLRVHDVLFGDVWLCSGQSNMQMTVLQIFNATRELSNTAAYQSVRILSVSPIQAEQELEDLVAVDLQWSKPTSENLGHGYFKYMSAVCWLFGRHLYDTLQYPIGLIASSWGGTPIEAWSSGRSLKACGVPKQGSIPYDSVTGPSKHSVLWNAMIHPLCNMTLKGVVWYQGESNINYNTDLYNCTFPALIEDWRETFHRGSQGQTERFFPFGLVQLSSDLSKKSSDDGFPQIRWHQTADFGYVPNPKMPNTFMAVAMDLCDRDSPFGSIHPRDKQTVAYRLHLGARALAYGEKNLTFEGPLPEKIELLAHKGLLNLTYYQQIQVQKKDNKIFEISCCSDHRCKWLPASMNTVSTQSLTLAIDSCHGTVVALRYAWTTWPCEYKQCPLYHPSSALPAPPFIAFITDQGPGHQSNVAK
TCR-CD3 inh = inhibitors of human TCR-CD3 interaction, primary screen, biochemical, fluorescence, TAMRA-labeled TCR probe | inhibition, % at 9.4 µM | 360,000 compounds, 0.37% hits | AID 651800, 2012; in the data active means inhibition above about 19%;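 further: recombinant mutant TCR 2C K166C tagged with TAMRA read by polarization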
HTRA1 inh = HTRA1 serine protease inhibitors, primary screen, biochemical, fluorescence polarization, HTS; recombinant HTRA1, FP-rhodamine activity-based probe; inhibition, % at 5.96 µM; 340,000 compounds, 0.5% hits; in the data active means inhibition above about 36%
SIAE inh conf = human SIAE inhibitors, retest, confirmation, biochemical, fluorescence polarization, FP-Rh probe, triplicate. shares compounds with SIAE primary. SIAE FP-Rh activity-based probe. inhibition, % at 9.66 µM. 2,300 compounds, 13% hits;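 active means mean inhibition of the replicates above the hit cutoff set in the primary screen, cut at about 17% in these data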;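 further: inhibitors lower polarization as more probe stays unbound to SIAE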
Numbers stand for hits; . = inactive; / = no result shown.

SMILES | PRMT1 FP inh | ABHD4 inh | SIAE primary | TCR-CD3 inh | HTRA1 inh | SIAE inh conf
Cn1c2ccccc2c2cc(/C=N/NC(=O)c3ccc(N)cc3)ccc21 | . | . | 24.5 | . | . | .
COc1ccc(N2CCN(C(=O)CCC(=O)N3Cc4ccccc4Oc4ncccc43)CC2)cc1 | . | . | . | . | . | /
CCc1c(O)nc(SCC(=O)N2CCOCC2)n(-c2ccccc2)c1=O | . | . | . | . | . | /
Cc1cc(C(=O)COC(=O)c2ccc[nH]c2=O)c(C)n1C1CC1 | . | . | 23 | . | . | .
Cc1cc(C)c(OCC(=O)OCC(=O)N2CCN(C(=O)c3ccco3)CC2)c(C)c1 | . | . | 18 | . | . | .
Oc1ccc(Nc2nc(-c3cccs3)cs2)cc1 | . | . | 20 | . | . | .
CCOP(=O)(OCC)C(NC(=O)Nc1ccc(C)cc1)C(N)=O (stereo unspecified) | . | . | . | . | / | /
Cc1ccc(NC(=O)CSc2nnnn2C)cc1S(=O)(=O)N1CCCCC1 | . | . | . | . | . | /
COc1ccc(C(=O)Nc2cc(OC)c(Cl)cc2OC)cc1 | . | . | . | . | . | /
COC(=O)[C@@]12C[C@@H](CC(=O)NCc3cccs3)C(=O)N(Cc3ccc4c(c3)OCO4)C1=CCC(C)(C)C2 | . | . | . | . | / | /
O=C1NC(=Nc2ccc3ccccc3c2)S/C1=C/c1ccco1 | . | . | 32.3 | . | . | .
O=C(c1ccc(S(=O)(=O)NCC2CCCO2)cc1)N1CCc2ccccc21 (stereo unspecified) | . | . | 22 | . | . | .
O=C(O)/C(=C\c1cccc(F)c1)c1ccc(S(=O)(=O)N2CCCCC2)s1 | . | . | . | . | . | /
COC(=O)[C@]12CCCCC=C1N(Cc1ccc3c(c1)OCO3)C(=O)[C@H](CC(=O)N1CCCCC1)C2 | . | . | . | . | / | /
C[N+]1(CCCCCCC(=O)/C=N/O)CCCCCC1 | . | . | 19 | . | . | .
Nc1ccn([C@@H]2O[C@H](CNC(=O)[C@@H](N)CSCc3ccccc3)[C@@H](O)[C@H]2O)c(=O)n1 | . | . | . | . | . | /
CC(=O)NNC(=O)CCn1c2c(c3ccccc31)CCCC2 | . | . | 20 | . | . | .
CC(Oc1ccc2c(-c3ccccc3)cc(=O)oc2c1)C(=O)NCC(O)c1ccccc1 (stereo unspecified) | . | . | . | . | . | /
COCCNc1nc(-c2ccc(OC)cc2)c(-c2ccc(OC)cc2)s1 | . | . | 18.5 | . | . | .
CC(=O)c1cccc(S(=O)(=O)N2CCC(C(=O)Oc3ccc(-c4nnco4)cc3)CC2)c1 | . | . | 22 | . | . | .
Cc1c(Cl)cccc1NC(=O)CNC(=O)C1CC(=O)N(C2CCCC2)C1 (stereo unspecified) | . | . | 21 | . | . | .
O=C(COC(=O)c1ccc[nH]c1=O)NC1CCCCCCC1 | . | . | 18 | . | . | .
COC(=O)C(Cc1c[nH]c2ccccc12)NC(=O)c1cncc(Br)c1 (stereo unspecified) | . | . | 20 | . | . | .
O=C1CCCC(O)=C1N=Nc1cccc(C(=O)O)c1 | . | . | 21.1 | . | . | .
O=C(CSc1n[nH]c(-c2ccncc2)n1)c1ccccc1 | . | . | . | . | . | /
SMILES | PRMT1 FP inh | ABHD4 inh | SIAE primary | TCR-CD3 inh | HTRA1 inh | SIAE inh conf
CC(=O)NCCC(=O)Nc1cc(S(=O)(=O)Nc2ccc(Cl)cc2)ccc1N1CCCC1 | . | . | 18 | . | . | .
COC(=O)[C@]12C[C@H](CC(=O)N3CCC(c4ccccc4)CC3)C(=O)N(Cc3ccc4c(c3)OCO4)C1=C[C@H](COCc1ccccc1)O[C@@H]2C | . | . | . | . | / | /
O=C(NNc1ccc([N+](=O)[O-])cc1[N+](=O)[O-])C1C2CCCCC21 (stereo unspecified) | . | . | . | . | . | /
CC(Cl)C(=O)N1CCC(C(=O)NC2CCCc3ccccc32)CC1 (stereo unspecified) | . | . | . | / | / | /
C/C(=N/NC(=O)c1cc2ccccc2cc1O)c1ccco1 | . | . | 23 | . | . | .
Nc1nnn(CC(=O)N/N=C/c2cn[nH]c2-c2ccccc2)n1 | . | . | 21 | . | . | .
CC(Sc1nc(N2CCCCC2)c2c(c1C#N)CCCC2)C(=O)O (stereo unspecified) | . | . | 22 | . | . | .
CC(C)C[C@@H]1COc2cccc(N3CCCCC3)c2S(=O)(=O)N1 | . | . | . | . | / | /
CCOc1ccc(OCCC(=O)OCC(=O)Nc2cc(OCC)c(N3CCOCC3)cc2OCC)cc1 | . | . | . | . | . | /
CC1CC(C)CN(S(=O)(=O)c2ccc3c(c2)oc(=O)n3CC(=O)NCCCOC(C)C)C1 (stereo unspecified) | . | . | 18 | . | . | .
COc1ccc(S(=O)(=O)Nc2cc3c4c(c2)CCN4C(=O)CC3)cc1 | . | . | 17.1 | . | . | .
CCN(c1nc(C)cc(OC)n1)S(=O)(=O)c1ccccc1 | . | . | 18 | . | . | .
Cc1noc(C)c1NC(=O)N(C)C[C@@H]1OCc2cn(nn2)CCCC(=O)N([C@@H](C)CO)C[C@H]1C | . | . | . | . | / | /
COC(=O)N[C@H]1CC=C[C@@H]1Cc1cccc(Oc2ccccc2)c1 | . | . | . | . | / | /
O=S(=O)(c1ccc2ccccc2c1)N1CCOCC1 | . | . | . | . | . | /
Cc1ccc(-n2ncc3c(N4CCN(c5ccccc5)CC4)ncnc32)c(C)c1 | . | . | 18 | . | . | .
O=C(NCc1ccccc1)[C@H]1CCCN1 | . | . | . | . | / | /
O=S(=O)(O)c1cc(O)c2cc(Nc3ccccc3)ccc2c1 | / | 65.5 | 18.4 | 19.2 | . | 43.2
O=C(Nc1nc2ccccc2[nH]1)C1CC1 | . | . | . | . | . | /
CC(C)CN1C(=O)[C@]2(CC(=O)N(C)C2c2ccccc2)c2cc(-n3cc(CN(C)C)nn3)ccc21 (stereo partly specified) | . | . | 18 | / | / | .
CN(CCO)C(=O)c1nc[nH]c1C(=O)N1CCN(c2ccccc2)CC1 | . | . | . | . | / | /
Fc1ccccc1N1CCN(Cc2cc(-c3ccccc3)on2)CC1 | . | . | . | . | . | /
COc1ccc(-n2ccnc(SCC(=O)NC3CCCC3)c2=O)cc1OC | . | . | . | . | . | /
COc1ccc(N(CC(=O)NCc2ccco2)S(=O)(=O)c2ccc(C)cc2)cc1OC | . | . | . | . | . | /
CN1CCN(c2ccc(CNC(=O)c3ccc(-c4ccc(F)c(F)c4)c4ccoc34)cc2)CC1 | . | . | 19.1 | . | / | .
C=CCNc1nc2cc(-c3ccccc3OC)sc2c(=O)n1C | . | . | . | . | / | /
